Rows were chosen to be rich in hits. Some 3.7% of all compounds tested hit in one or more screens of this group.
KCNQ1 pot: potentiators or activators of KCNQ1 channel, primary screen, cell-based, thallium flux, high-throughput. CHO-K1 KCNQ1, thallium flux FluxOR fluorescence; active compounds read high. AID 2648, 2010. B-score at 10 µM. 310,000 compounds, 0.35% hits;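 active = fluorescence ratio B-score, a plate-corrected score, at least three library SD, with initial intensity B-score within 5 SD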
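Assay system: CHO-K1 cells stably expressing KCNQ1; Medium: assay buffer with matched DMSO; Also added: K+/Tl+ depolarizing stimulus; Dosing: single dose; Timing: dye 90 min, compound 20 min, room temperature; Measured by: kinetic FluxOR thallium fluorescence, 10-s 1-Hz baseline, 110-s post-stimulus read; Read-out: peak-minus-minimum fluorescence over initial fluorescence, negative-control normalized, B-scored.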
Kir21 block: inhibitors of mouse Kir2.1 inward-rectifier potassium channel; B-score at 10 µM; AID 1672, 2009; Inward rectifier potassium channel 2 (Mus musculus), P35561; HEK293-Kir2.1, FluxOR thallium flux fluorescence; active compounds read low; 310,000 compounds, 0.85% hits;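 active = fluorescence ratio B-score at or below minus 3 SD of library scores, with starting-brightness B-score within 2 SD, cut at about -4.2 in these data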;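 note: channel flux triggered by added potassium and thallium sulfate stimulus; B-score of peak minus minimum fluorescence over baseline after thallium stimulus; more negative B-score means stronger Kir2.1 block with less thallium influx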
KCNK3 block: human KCNK3 channel inhibitors, primary screen, CHO cells, FluxOR thallium flux, B-score | 340,000 compounds, 0.84% hits | FluxOR fluorescence; active compounds read low | Potassium channel subfamily K member 3 (Homo sapiens), O14649 | B-score at 10 µM;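 active = B-score under library mean minus 4 SD, starting fluorescence ratio at most library mean plus 5 SD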;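 note: more negative B-score means stronger inhibition of thallium flux through KCNK3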
hERG protect: hERG rescue from dofetilide block, primary screen, cell-based, CHO-hERG, FluxOR thallium flux, dofetilide IC70; Voltage-gated inwardly rectifying potassium channel KCNH2 (Homo sapiens), Q12809; dofetilide IC70 present; activation (rescue from dofetilide block), less the hit threshold, % at 10 µM; 310,000 compounds, 0.51% hits;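 active = activation above the mean of controls blocked by dofetilide plus 5 SD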;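 note: thallium influx through hERG after potassium depolarization seen as dye fluorescence rise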
KCNK9 inh: KCNK9 potassium channel inhibitors, primary screen, HEK293 cells, thallium flux; 310,000 compounds, 1.2% hits; FluxOR thallium flux fluorescence; active compounds read low; B-score at 10 µM; Potassium channel subfamily K member 9 (Homo sapiens), Q9NPC2;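 active = ratio B-score over 3 SD below the library mean, with starting fluorescence within 5 SD of its mean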;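 note: negative B-score means less thallium flux so channel inhibition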
KCNQ1 block: inhibitors of human KCNQ1 channel, primary screen, cell-based, thallium flux, high-throughput; Potassium voltage-gated channel subfamily KQT member 1 (Homo sapiens), P51787; CHO-K1 KCNQ1, FluxOR thallium flux fluorescence; active compounds read high; B-score at 10 µM; 310,000 compounds, 1.3% hits;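 active = compounds whose thallium flux B-score, printed positive for inhibition, exceeds three library SD while starting fluorescence stays within three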;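 note: channel opened by potassium depolarization with thallium stimulus after 20 min compound exposure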
Numbers without * were called inactive; i = inactive; x = not tested or not shown.

SMILES	KCNQ1 pot	Kir21 block	KCNK3 block	hERG protect	KCNK9 inh	KCNQ1 block
Cc1cc(Cl)c(OCCOCCN2CCC(C)CC2)c(Br)c1	i	-5.2*	i	-8	i	i
CC(C)NCCCOc1ccc(C(C)(C)c2ccccc2)cc1	i	-2.4	i	1	i	i
CCCCOC(=O)N1CCOCCOCCOCC1	i	-4.7*	i	-12	i	i
Clc1cccc(Cl)c1CSc1cc2c(nn1)-c1ccccc1CC2	i	0.43	i	-21	i	i
O=[N+]([O-])c1ccc(N2CCN(c3cccc(Cl)c3)CC2)nc1	i	0.69	i	-3	-6.6*	i
O=S(=O)(c1ccc(Cl)cc1)N1CCCC1c1nc2ccccc2s1 (configuration not stated)	i	-4.7*	i	-12	i	i
Cc1csc(NC(=O)CCS(=O)(=O)c2ccc(Br)cc2)n1	i	-4.3*	i	0	i	i
Cc1cc(C)cc(OC(C)C(=O)Nc2ccc(S(=O)(=O)Nc3cc(C)nc(C)n3)cc2)c1 (configuration not stated)	i	-0.85	i	-15	i	i
O=C(Cc1ccccc1Cl)Nc1cccc(S(=O)(=O)N2CCCCCC2)c1	x	x	i	x	x	x
Cc1ccc(-c2csc3ncnc(N4CCc5ccccc5C4)c23)cc1	i	-0.8	i	-13	i	i
CC(=NNC(=O)c1ccncc1)c1ccc2ccccc2c1O	x	x	i	x	x	x
CCOC(=O)c1sc(NC(=O)c2cc(-c3ccc(C)cc3)nc3ccccc23)c(C#N)c1C	i	-1.2	i	-19	i	7*
O=C(C=Cc1cccc(O)c1)c1ccccc1O	x	x	-9.9*	x	x	x
COC(=O)c1cccc(CSc2nnc(-c3ccco3)n2-c2ccccc2)c1	i	-6.8*	i	-9	i	i
Cc1ccc(/C=C2\SC(=S)N(/N=C/c3cc([N+](=O)[O-])ccc3O)C2=O)o1	i	0.08	i	-3	i	6*
O=[N+]([O-])c1cc(Br)c(O)c(/C=N/Nc2nnnn2-c2cccc3ccccc23)c1	i	-1.7	i	-36	i	7*
COc1ccc(NC(=O)CSc2c3c(nc4ccccc24)CCC3)c(OC)c1	i	-10*	i	-16	i	i
COc1ccccc1Nc1nc(-c2cccc([N+](=O)[O-])c2)cs1	i	1.9	i	-5	i	i
COc1ccc(-c2csc(NC(=S)NC(=O)c3ccco3)n2)cc1	8*	1.4	i	-3	i	i
Cc1ccc(SCC(=O)NNC(=O)c2cncc(Br)c2)cc1	x	x	i	x	x	x
CCc1ccc(C(C)NC(=O)c2ccc3c(c2)OCO3)cc1 (configuration not stated)	i	0.01	i	0	i	i
O=C(Nc1nnc(-c2ccco2)o1)c1ccc2ccccc2c1	i	1	i	6.8*	i	i
S=C1N(c2ccccc2)C(c2ccccc2)N2CCCN12 (configuration not stated)	8*	0.12	i	-7	i	i
O=C(Oc1ccc(C(=S)N2CCCCC2)cc1)c1ccccc1	i	-4.6*	i	-5	i	i
COc1ccc(C(CCNCc2ccc(N(C)C)cc2)C(C)C)cc1 (configuration not stated)	i	-5*	i	-16	i	i
SMILES	KCNQ1 pot	Kir21 block	KCNK3 block	hERG protect	KCNK9 inh	KCNQ1 block
CCOC(=O)c1c(NC(=O)CSc2nnc3ccccn23)sc2c1CCC2	i	-0.78	i	-14	i	i
Cc1cc(C)c(OCC(=O)Nc2nnc(C3CC3)s2)c(C)c1	x	x	i	x	x	x
COc1ccc2nc(NC(=O)c3ccccc3O)sc2c1	i	-0.11	i	-9	i	i
CCOC(=O)/C=C1/N(C)c2ccccc2C1(C)C	i	-1.2	i	-10	i	i
O=C(NCCCl)Nc1ccc(Cl)c([N+](=O)[O-])c1	i	1.3	i	-15	i	10*
CC(NC(=O)CSCc1ccc(Br)cc1)c1ccccc1 (configuration not stated)	i	-2.5	i	-7	i	i
CC(C)c1ccccc1NC(=O)COC(=O)Cc1c[nH]c2ccccc12	i	-5.4*	i	-9	i	i
O=[N+]([O-])c1ccc(NC(=S)N2CCc3ccccc32)cc1	i	-0.58	i	-10	i	9*
Cc1cc(C(=O)NCc2ccccc2Cl)n(-c2ccccc2)n1	i	0.1	i	-17	i	i
COC(=O)c1ccc(-c2noc(CN(C)Cc3ccncc3C)n2)cc1	i	0.05	i	-26	i	i
C=CCn1c(SCc2cccc3ccccc23)nnc1-c1cccnc1	i	-6.4*	i	-15	i	i
Cc1c(C(=O)Nc2ccc(S(=O)(=O)N(C)C3CCN(C)CC3)cc2)oc2ccccc12	x	x	i	x	x	x
CN(C)S(=O)(=O)c1cccc(NC(=S)Nc2ccc(Cl)cc2Cl)c1	i	-2.5	i	-11	i	i
NCC12CC3CC(C1)CC(c1ccc(Cl)cc1)(C3)C2	i	-10*	i	-37	-7.2*	i
CCCOc1ccc(C(=O)NNC(=S)NC(=O)c2ccccc2)cc1	34*	0.88	i	17*	i	i
CCOC(=O)CC(N)c1ccc2c(c1)OCO2 (configuration not stated)	i	-0.59	x	-10	i	i
COCCn1cnnc1SCC(=O)Nc1ccccc1C(=O)Nc1ccc2c(c1)OCO2	i	-0.94	i	-9	i	i
O=C(CSc1nc2cc(Cl)ccc2s1)c1cc2ccccc2o1	21*	0.15	i	-2	i	i
CCSC(C)CC1C/C(=N/O)c2c(CC)noc2C1 (configuration not stated)	i	-0.13	i	-4	i	i
CSc1nc(SCC(=O)O)c2sc3nc(-c4ccccc4)c4c(c3c2n1)CCC4	10*	2	i	-13	i	i
CNC(=O)c1ccc(NC(=O)Cc2ccc(S(=O)(=O)N3CCOCC3)s2)cc1	i	-0.92	i	-14	i	i

Assay outcomes from PubChem.
